This passage reports IC50, inhibition and Activity results from ChEMBL document CHEMBL1221219, “Selective blockade of 2-arachidonoylglycerol hydrolysis produces cannabinoid behavioral effects” (Nat Chem Biol, 2009).

Experiment [1] has as its target T1, Fatty-acid amide hydrolase 1 (Mus musculus, UniProt O08914).
T1 sequence (O08914 whole entry): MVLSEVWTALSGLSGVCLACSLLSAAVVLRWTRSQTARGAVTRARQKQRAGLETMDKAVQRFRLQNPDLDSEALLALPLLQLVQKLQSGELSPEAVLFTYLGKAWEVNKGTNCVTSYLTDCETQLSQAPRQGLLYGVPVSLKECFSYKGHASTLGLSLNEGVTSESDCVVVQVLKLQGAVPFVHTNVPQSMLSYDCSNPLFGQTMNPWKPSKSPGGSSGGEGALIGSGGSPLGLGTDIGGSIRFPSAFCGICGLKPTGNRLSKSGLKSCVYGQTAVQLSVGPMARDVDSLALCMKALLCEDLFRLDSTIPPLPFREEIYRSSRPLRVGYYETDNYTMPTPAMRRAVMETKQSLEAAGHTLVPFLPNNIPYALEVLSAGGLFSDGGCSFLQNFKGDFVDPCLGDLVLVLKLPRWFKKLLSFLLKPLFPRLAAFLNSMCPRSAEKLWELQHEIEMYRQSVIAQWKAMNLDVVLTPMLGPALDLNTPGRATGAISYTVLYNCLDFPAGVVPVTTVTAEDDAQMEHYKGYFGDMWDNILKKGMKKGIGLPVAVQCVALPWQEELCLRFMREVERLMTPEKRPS
In words: Inhibition of FAAH in C57B1/6J mouse brain membrane after 20 mins by using oleamide as a substrate by LC-MS method. The class given is cell membranes. Put shortly: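 Mouse brain membrane proteome pre-incubated with inhibitor for 30 min at 37°C, then oleamide (FAAH substrate) added. Hydrolysis quantified by an LC-MS substrate assay.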

The subject of experiment [2] is Mus musculus. In words: Inhibition of MAGL in C57B1/6J mouse brain membrane at 16 mg/kg, ip after 4 hrs by competitive activity-based protein profiling-MudPIT method. Set-up: dose 16 mg/kg. The class given is functional, organism-based. In a few lines:
(§1)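 After i.p. dosing in 4:1 PEG300:Tween80, male C57Bl/6J mice were killed at 4 h. Brain membrane proteomes from treated and vehicle mice were labelled with FP-biotin. Labelled proteins were enriched on avidin, digested on-bead with trypsin and analysed by multidimensional LC-MS. Proteins were identified by SEQUEST, and dosed samples were compared with vehicle.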

For experiment [3], the system named is Mus musculus. Description: Inhibition of ABHD12 in C57B1/6J mouse brain membrane at 16 mg/kg, ip after 4 hrs by competitive activity-based protein profiling-MudPIT method. The class given is functional, organism-based. Details: dose 16 mg/kg. In a few lines:
(§2)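 Mice were dosed 16 mg kg^-1 i.p. or vehicle and killed at 4 h. Brain membrane proteomes were labelled with FP-biotin, avidin-enriched, trypsin-digested on bead, analysed by multidimensional LC-MS and identified by SEQUEST.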

For experiment [4], the system named is Mus musculus. In words: Inhibition of BAT5 in C57B1/6J mouse brain membrane at 16 mg/kg, ip after 4 hrs by competitive activity-based protein profiling-MudPIT method. It is filed as functional, organism-based. Details: dose 16 mg/kg. In a few lines:
as §2

Experiment [5] has as its system Mus musculus. Description: Inhibition of ACOT1 in C57B1/6J mouse brain membrane at 16 mg/kg, ip after 4 hrs by competitive activity-based protein profiling-MudPIT method. The class given is functional, organism-based. Details: dose 16 mg/kg. Put shortly:
as §2

Experiment [6] concerns Mus musculus. Description: Inhibition of LPL1 in C57B1/6J mouse brain membrane at 16 mg/kg, ip after 4 hrs by competitive activity-based protein profiling-MudPIT method. It is filed as functional, organism-based. Set-up: dose 16 mg/kg. In a few lines:
as §1

The subject of experiment [7] is Mus musculus. In words: Inhibition of RBBP9 in C57B1/6J mouse brain membrane at 16 mg/kg, ip after 4 hrs by competitive activity-based protein profiling-MudPIT method. The class given is functional, organism-based. Details: dose 16 mg/kg. Put shortly: as §1
In experiment [8] the test system is Mus musculus. In words: Change in palmitic acid in intraperitoneally dosed C57B1/6J mouse brain by LC-MS. It is filed as functional, organism-based. Put shortly:
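Male C57Bl/6J mice given 4, 8, 16 or 40 mg kg^-1 i.p. in 4:1 PEG300:Tween80 at 4 μl g^-1, or vehicle, and killed after 4 h. Whole-brain lipids were quantified by LC-MS.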

The test system of experiment [9] is Mus musculus. Description: Antinociceptive activity against C57B1/6J mouse at assessed as latency in reaction time required for thermal stimulus-induced tail flicking at 16 mg/kg, ip after 2 hrs. It is filed as functional, organism-based. Details: dose 16 mg/kg. Put shortly: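 Tail immersion assay of thermal pain in male C57Bl/6J mice, 6-8 weeks. Dose 16 mg kg^-1 i.p. in 4:1 v/v PEG300:Tween80 at 4 μl g^-1, with vehicle controls.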

Experiment [10] deals with Mus musculus. In words: Antinociceptive activity against formalin-induced pain in C57B1/6J mouse assessed as paw lifting or licking during late phase (20-40 mins) at 40 m/kg, po administered 2 hrs before formalin challenge. The class given is functional, organism-based.
Experiment [11] deals with Mus musculus. In words: Induction of hypomotility in C57B1/6J mouse at 16 mg/kg, ip. The class given is functional, organism-based. Details: dose 16 mg/kg. Put shortly: (§3)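 Male C57Bl/6J mice, 6-8 weeks, 20-26 g, given 16 mg kg^-1 i.p. in 4:1 v/v PEG300:Tween80 at 4 μl g^-1; vehicle controls received PEG300:Tween80 alone. Cannabinoid effects were scored in the tetrad test.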

In experiment [12] the test system is Mus musculus. In words: Induction of hypothermia in C57B1/6J mouse at 16 mg/kg, ip pretreated with rimonabant. It is filed as functional, organism-based. Details: dose 16 mg/kg. In a few lines: as §3
In experiment [13] the target is T2, Monoacylglycerol lipase ABHD6 (Mus musculus) (UniProt Q8R2Y0).
T2 sequence (whole entry): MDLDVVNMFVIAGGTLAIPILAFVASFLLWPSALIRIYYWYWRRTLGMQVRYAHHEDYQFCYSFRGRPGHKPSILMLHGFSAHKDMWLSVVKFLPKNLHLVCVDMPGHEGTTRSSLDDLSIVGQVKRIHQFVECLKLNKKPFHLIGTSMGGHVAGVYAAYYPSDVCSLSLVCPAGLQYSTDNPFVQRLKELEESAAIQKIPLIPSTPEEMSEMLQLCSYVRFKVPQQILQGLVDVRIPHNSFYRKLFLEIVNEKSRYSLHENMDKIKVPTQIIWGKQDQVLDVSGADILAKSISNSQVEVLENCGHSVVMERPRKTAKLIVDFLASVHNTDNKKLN
In words: Inhibition of ABHD6 in C57B1/6J mouse brain membrane at 10 uM after 30 mins by competitive activity-based protein profiling method. The class given is cell membranes. In a few lines:
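Mouse brain membrane proteome at 1 mg ml^-1 in PBS was preincubated with inhibitor (1 nM-10 μM) for 30 min at 37°C. FP-rhodamine was then added at 2 μM final for 30 min at room temperature, followed by SDS-PAGE and in-gel fluorescence scanning.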

For experiment [14], the target named is T3, Fatty-acid amide hydrolase 1 (Mus musculus) (UniProt O08914).
T3 sequence (whole entry): T1 sequence (O08914 whole entry)
The following applies: C57B1/6J, Brain, Membrane, 10 uM.

Calls of active or inactive are those of the source. The rule behind the calls is not given here.

On to `O=C(Oc1ccc([N+](=O)[O-])cc1)N1CCC(C(O)(c2ccc3c(c2)OCO3)c2ccc3c(c2)OCO3)CC1`, for which half-maximal inhibition in [1] (IC50) was put at 4 µM. Also, the inhibition result (in the experiment on Mus musculus [2]; in experiment [13]; in [14]) was “Active” throughout. The inhibition entry in the experiment with Mus musculus [3], in the experiment with Mus musculus [4], in the experiment with Mus musculus [5], with Mus musculus [6] and with Mus musculus [7] was “inactive” throughout. Besides, the outcome with Mus musculus [8] and with Mus musculus [12] was inactive. For the same compound, the outcome in the experiment with Mus musculus [9], in the experiment with Mus musculus [10] and in the experiment with Mus musculus [11] was Active.
